Laboratory results from ChEMBL document CHEMBL1153726, “Synthesis and anticancer activity of sclerophytin-inspired hydroisobenzofurans” (Bioorg Med Chem Lett, 2009).

Experiments:
[1] = Antitumor activity against human KB3 cells after 96 hrs by MTT assay; type: functional, cell-based; conditions: KB3, 96 h
Outline: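 Human KB-3 carcinoma cells exposed to increasing compound concentrations; viability read by MTT colorimetric assay after 96 h. Values are means of triplicate assays, expressed relative to untreated controls.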

SK-MEL-2 = assay: Growth inhibition of human SK-MEL-2 cells at 10 uM after 96 hrs by MTT assay; type: functional; set-up: scale not given: the % may be the effect or the level left
BT-549 = assay: Growth inhibition of human BT549 cells at 10 uM after 96 hrs by MTT assay; type: functional; set-up: scale not given: the % may be the effect or the level left
PC-3 = assay: Growth inhibition of human PC3 cells at 10 uM after 96 hrs by MTT assay; type: functional; set-up: scale not given: the % may be the effect or the level left
RXF 393 = assay: Growth inhibition of human RXF393 cells at 10 uM after 96 hrs by MTT assay; type: functional; set-up: scale not given: the % may be the effect or the level left
HCC 2998 = assay: Growth inhibition of human HCC2998 cells at 10 uM after 96 hrs by MTT assay; type: functional; set-up: scale not given: the % may be the effect or the level left
UACC-62 = assay: Growth inhibition of human UACC62 cells at 10 uM after 96 hrs by MTT assay; type: functional; set-up: scale not given: the % may be the effect or the level left
EKVX = assay: Growth inhibition of human EKVX cells at 10 uM after 96 hrs by MTT assay; type: functional; set-up: scale not given: the % may be the effect or the level left
HCT-15 = assay: Growth inhibition of human HCT15 cells at 10 uM after 96 hrs by MTT assay; type: functional; set-up: scale not given: the % may be the effect or the level left
OVCAR-3 = assay: Growth inhibition of human OVCAR-3 cells at 10 uM after 96 hrs by MTT assay; type: functional; set-up: scale not given: the % may be the effect or the level left
M14 = assay: Growth inhibition of human M14 cells at 10 uM after 96 hrs by MTT assay; type: functional; set-up: scale not given: the % may be the effect or the level left
NCI-H226 = assay: Growth inhibition of human NCI-H226 cells at 10 uM after 96 hrs by MTT assay; type: functional; set-up: scale not given: the % may be the effect or the level left
COLO 205 = assay: Growth inhibition of human COLO205 cells at 10 uM after 96 hrs by MTT assay; type: functional; set-up: scale not given: the % may be the effect or the level left
[2] = Growth inhibition of human Hs 578T cells at 10 uM after 96 hrs by MTT assay; type: functional; set-up: scale not given: the % may be the effect or the level left
CCRF-CEM = assay: Growth inhibition of human CCRF-CEM cells at 10 uM after 96 hrs by MTT assay; type: functional; set-up: scale not given: the % may be the effect or the level left
SK-MEL-5 = assay: Growth inhibition of human SK-MEL-5 cells at 10 uM after 96 hrs by MTT assay; type: functional; set-up: scale not given: the % may be the effect or the level left
SN12C = assay: Growth inhibition of human SN12C cells at 10 uM after 96 hrs by MTT assay; type: functional; set-up: scale not given: the % may be the effect or the level left
HOP-62 = assay: Growth inhibition of human HOP62 cells at 10 uM after 96 hrs by MTT assay; type: functional; set-up: scale not given: the % may be the effect or the level left
TK-10 = assay: Growth inhibition of human TK10 cells at 10 uM after 96 hrs by MTT assay; type: functional; set-up: scale not given: the % may be the effect or the level left
MDA-MB-231 = assay: Growth inhibition of human MDA-MB-231 cells at 10 uM after 96 hrs by MTT assay; type: functional; set-up: scale not given: the % may be the effect or the level left
NCI-H522 = assay: Growth inhibition of human NCI-H522 cells at 10 uM after 96 hrs by MTT assay; type: functional; set-up: scale not given: the % may be the effect or the level left
OVCAR-4 = assay: Growth inhibition of human OVCAR4 cells at 10 uM after 96 hrs by MTT assay; type: functional; set-up: scale not given: the % may be the effect or the level left
Malme-3M = assay: Growth inhibition of human MALME-3M cells at 10 uM after 96 hrs by MTT assay; type: functional; set-up: scale not given: the % may be the effect or the level left
HOP-92 = assay: Growth inhibition of human HOP92 cells at 10 uM after 96 hrs by MTT assay; type: functional; set-up: scale not given: the % may be the effect or the level left
MOLT-4 = assay: Growth inhibition of human MOLT4 cells at 10 uM after 96 hrs by MTT assay; type: functional; set-up: scale not given: the % may be the effect or the level left
NCI/ADR-RES = assay: Growth inhibition of human NCI/ADR-RES cells at 10 uM after 96 hrs by MTT assay; type: functional; set-up: scale not given: the % may be the effect or the level left
SR = assay: Growth inhibition of human SR cells at 10 uM after 96 hrs by MTT assay; type: functional; set-up: scale not given: the % may be the effect or the level left
IGROV-1 = assay: Growth inhibition of human IGROV1 cells at 10 uM after 96 hrs by MTT assay; type: functional; set-up: scale not given: the % may be the effect or the level left
HT-29 = assay: Growth inhibition of human HT-29 cells at 10 uM after 96 hrs by MTT assay; type: functional; set-up: scale not given: the % may be the effect or the level left
A498 = assay: Growth inhibition of human A498 cells at 10 uM after 96 hrs by MTT assay; type: functional; set-up: scale not given: the % may be the effect or the level left
A549 = assay: Growth inhibition of human A549 cells at 10 uM after 96 hrs by MTT assay; type: functional; set-up: scale not given: the % may be the effect or the level left
OVCAR-8 = assay: Growth inhibition of human OVCAR8 cells at 10 uM after 96 hrs by MTT assay; type: functional; set-up: scale not given: the % may be the effect or the level left
SW-620 = assay: Growth inhibition of human SW620 cells at 10 uM after 96 hrs by MTT assay; type: functional; set-up: scale not given: the % may be the effect or the level left
SNB-19 = assay: Growth inhibition of human SNB19 cells at 10 uM after 96 hrs by MTT assay; type: functional; set-up: scale not given: the % may be the effect or the level left
U-251 = assay: Growth inhibition of human U251 cells at 10 uM after 96 hrs by MTT assay; type: functional; set-up: scale not given: the % may be the effect or the level left
[3] = Growth inhibition of human RPMI8266 cells at 10 uM after 96 hrs by MTT assay; type: functional; set-up: scale not given: the % may be the effect or the level left
SNB-75 = assay: Growth inhibition of human SNB75 cells at 10 uM after 96 hrs by MTT assay; type: functional; set-up: scale not given: the % may be the effect or the level left
DU-145 = assay: Growth inhibition of human DU145 cells at 10 uM after 96 hrs by MTT assay; type: functional; set-up: scale not given: the % may be the effect or the level left
MDA-MB-435 = assay: Growth inhibition of human MDA-MB-435 cells at 10 uM after 96 hrs by MTT assay; type: functional; set-up: scale not given: the % may be the effect or the level left
ACHN = assay: Growth inhibition of human ACHN cells at 10 uM after 96 hrs by MTT assay; type: functional; set-up: scale not given: the % may be the effect or the level left
T47D = assay: Growth inhibition of human T47D cells at 10 uM after 96 hrs by MTT assay; type: functional; set-up: scale not given: the % may be the effect or the level left
MCF7 = assay: Growth inhibition of human MCF7 cells at 10 uM after 96 hrs by MTT assay; type: functional; set-up: scale not given: the % may be the effect or the level left
SK-OV-3 = assay: Growth inhibition of human SKOV3 cells at 10 uM after 96 hrs by MTT assay; type: functional; set-up: scale not given: the % may be the effect or the level left
HL-60(TB) = assay: Growth inhibition of human HL-60(TB) cells at 10 uM after 96 hrs by MTT assay; type: functional; set-up: scale not given: the % may be the effect or the level left
NCI-H460 = assay: Growth inhibition of human NCI-H460 cells at 10 uM after 96 hrs by MTT assay; type: functional; set-up: scale not given: the % may be the effect or the level left
SK-MEL-28 = assay: Growth inhibition of human SK-MEL-28 cells at 10 uM after 96 hrs by MTT assay; type: functional; set-up: scale not given: the % may be the effect or the level left
NCI-H23 = assay: Growth inhibition of human NCI-H23 cells at 10 uM after 96 hrs by MTT assay; type: functional; set-up: scale not given: the % may be the effect or the level left
SF-268 = assay: Growth inhibition of human SF268 cells at 10 uM after 96 hrs by MTT assay; type: functional; set-up: scale not given: the % may be the effect or the level left
OVCAR-5 = assay: Growth inhibition of human OVCAR5 cells at 10 uM after 96 hrs by MTT assay; type: functional; set-up: scale not given: the % may be the effect or the level left
UO-31 = assay: Growth inhibition of human UO31 cells at 10 uM after 96 hrs by MTT assay; type: functional; set-up: scale not given: the % may be the effect or the level left
HCT-116 = assay: Growth inhibition of human HCT116 cells at 10 uM after 96 hrs by MTT assay; type: functional; set-up: scale not given: the % may be the effect or the level left
786-0 = assay: Growth inhibition of human 786-0 cells at 10 uM after 96 hrs by MTT assay; type: functional; set-up: scale not given: the % may be the effect or the level left
SF-539 = assay: Growth inhibition of human SF539 cells at 10 uM after 96 hrs by MTT assay; type: functional; set-up: scale not given: the % may be the effect or the level left
UACC-257 = assay: Growth inhibition of human UACC257 cells at 10 uM after 96 hrs by MTT assay; type: functional; set-up: scale not given: the % may be the effect or the level left
KM12 = assay: Growth inhibition of human KM12 cells at 10 uM after 96 hrs by MTT assay; type: functional; set-up: scale not given: the % may be the effect or the level left
MDA-MB-468 = assay: Growth inhibition of human MDA-MB-468 cells at 10 uM after 96 hrs by MTT assay; type: functional; set-up: scale not given: the % may be the effect or the level left
LOX IMVI = assay: Growth inhibition of human LOXIMVI cells at 10 uM after 96 hrs by MTT assay; type: functional; set-up: scale not given: the % may be the effect or the level left
K562 = assay: Growth inhibition of human K562 cells at 10 uM after 96 hrs by MTT assay; type: functional; set-up: scale not given: the % may be the effect or the level left
NCI-H322M = assay: Growth inhibition of human NCI-H322M cells at 10 uM after 96 hrs by MTT assay; type: functional; set-up: scale not given: the % may be the effect or the level left

Q: Which IC50 [1] does the source give for C=C(C)[C@H]1CC=C(C)[C@@]2(O)[C@@H]1[C@H](c1ccccc1Br)O[C@@H]2C(=O)OCC1CCCC1 here?
A: Its IC50 is greater than 100 µM.

Q: With C=C(C)[C@H]1CC(=O)C(C)=C2[C@@H](C(=O)OCC)O[C@@H](c3cccc(Br)c3)[C@@H]21 as the molecule, how does the IC50 [1] read?
A: Its IC50 is 30 µM.

Q: Which results are given for C=C(C)[C@H]1CC=C(C)[C@@]2(O)[C@@H]1[C@H](c1ccc(Cl)cc1Cl)O[C@@H]2C(=O)OCC?
A: Activity (SK-MEL-2): 106.54%; Activity (BT-549): 139.44%; Activity (PC-3): 99.33%; Activity (RXF 393): 95.61%; Activity (HCC 2998): 108.86%; Activity (UACC-62): 84.48%; Activity (EKVX): 104.39%; Activity (HCT-15): 108.1%; Activity (OVCAR-3): 112.11%; Activity (M14): 104.29%; Activity (NCI-H226): 97.47%; Activity (COLO 205): 122.22%; Activity [2]: 100.26%; Activity (CCRF-CEM): 98.31%; Activity (SK-MEL-5): 102.55%; Activity (SN12C): 98.08%; Activity (HOP-62): 92.21%; Activity (TK-10): 119.56%; Activity (MDA-MB-231): 101.68%; Activity (NCI-H522): 82.73%; Activity (OVCAR-4): 93.31%; Activity (Malme-3M): 117.74%; Activity (HOP-92): 94.71%; Activity (MOLT-4): 98.02%; Activity (NCI/ADR-RES): 101.67%; Activity (SR): 82.5%; Activity (IGROV-1): 82.34%; Activity (HT-29): 93.83%; Activity (A498): 102.47%; Activity (A549): 90.16%; Activity (OVCAR-8): 94.44%; Activity (SW-620): 97.1%; Activity (SNB-19): 87.9%; Activity (U-251): 103.59%; IC50 [1]: 3 µM; Activity [3]: 106.77%; Activity (SNB-75): 82.61%; Activity (DU-145): 110.29%; Activity (MDA-MB-435): 107.24%; Activity (ACHN): 109.85%; Activity (T47D): 94.32%; Activity (MCF7): 104.98%; Activity (SK-OV-3): 98.68%; Activity (HL-60(TB)): 100.94%; Activity (NCI-H460): 108.8%; Activity (SK-MEL-28): 113.23%; Activity (NCI-H23): 97.89%; Activity (SF-268): 100.46%; Activity (OVCAR-5): 103.98%; Activity (UO-31): 90.72%; Activity (HCT-116): 84.08%; Activity (786-0): 87.09%; Activity (SF-539): 100.6%; Activity (UACC-257): 94.54%; Activity (KM12): 99.49%; Activity (MDA-MB-468): 94.32%; Activity (LOX IMVI): 98%; Activity (K562): 79.96%; Activity (NCI-H322M): 113.73%

Q: Which IC50 [1] does the source give for C=C(C)[C@H]1CC=C(C)[C@@]2(O)[C@@H]1[C@H](c1cccc3ccccc13)O[C@@H]2C(=O)OC here?
A: Its IC50 is 10 µM.

Q: Which IC50 [1] does the source give for C=C(C)[C@H]1CC=C(C)C2=CO[C@@H](c3cccc4ccccc34)[C@@H]21 here?
A: Its IC50 is greater than 100 µM.
